Bioassay records from PubChem.
Most compounds without a hit are left out; they make up all but 2.1% or so of the library.
APJ antag – antagonists of human APJ apelin receptor; P35414; CHO-K1 APJ beta-arrestin complementation, luminescence; inhibition, % at 20 µM; 330,000 tested, 0.32% active;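 active means inhibition above about 40% at 20 µM, limit read from the data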;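 further: cells challenged with 10 nM apelin-13 agonist together with compound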
EBI2 antag – EBI2 (human) antagonism | AID 651636 | P32249 | inhibition, % at 5 µM | EBI2 beta-arrestin recruitment, luminescence, 7a,25-OHC stimulated | 360,000 tested, 0.81% active; in the data active means inhibition above about 38%;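 further: enzyme fragment complementation signal reports receptor beta-arrestin coupling in cells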
HTR2A ag – mouse HTR2A agonism via beta-arrestin recruitment. CHO-K1 mHTR2A beta-arrestin complementation, luminescence; percent of 30 µM serotonin response. activation, % at 7.6 µM. 360,000 tested, 0.66% active;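 active means activation above a run cutoff, the mean activation of all tested compounds plus 3 SD, cut at about 14% in these data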
CCR6 antagonist – antagonists of human CCR6 receptor; P51684; CHO-K1 CCR6 PathHunter beta-arrestin, luminescence, CCL20-stimulated; inhibition, % at 20 µM; 340,000 tested, 0.49% active; AID 493098;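 active means compounds whose inhibition of the agonist-driven luminescence signal at 20 µM reaches about 50%, limit read from the data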;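 further: cells stimulated with CCL20 at 14 nM final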
CXCR6 inh – blocks human CXCR6 beta-arrestin recruitment | inhibition, % at 20 µM | 360,000 tested, 0.36% active | CHO-K1 PathHunter CXCR6 beta-arrestin, luminescence; in the data active means inhibition above about 34%, passing the limit was not always enough;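 further: antagonist mode with CXCL16 agonist at 10 nM final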
Target sequence (O00574 whole entry, looked up): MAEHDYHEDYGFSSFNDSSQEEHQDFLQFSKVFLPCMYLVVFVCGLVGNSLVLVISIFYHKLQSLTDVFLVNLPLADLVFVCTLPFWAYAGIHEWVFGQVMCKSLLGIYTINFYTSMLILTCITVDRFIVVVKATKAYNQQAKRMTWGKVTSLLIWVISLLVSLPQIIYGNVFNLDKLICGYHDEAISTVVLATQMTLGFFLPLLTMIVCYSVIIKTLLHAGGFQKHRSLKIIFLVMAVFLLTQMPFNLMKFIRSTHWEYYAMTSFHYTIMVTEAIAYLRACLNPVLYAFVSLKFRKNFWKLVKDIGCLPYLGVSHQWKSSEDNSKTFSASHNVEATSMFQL
APJ ag – agonists of human APJ apelin receptor. P35414. CHO-K1 APJ PathHunter beta-arrestin, luminescence; 0% DMSO wells, 100% apelin. activation, % at 20 µM. 330,000 tested, 0.11% active. AID 2520;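 active means activation more than six SD over the plate average, tested at 20 µM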
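Material: engineered CHO-K1 APJ arrestin reporter cells; amount: 1000 CHO-K1 reporter cells seeded per well; incubation: compound stimulation 90 min at 25 °C, detection 60 min; signal: luminescent beta-gal fragment complementation, chemiluminescent substrate; read-out basis: APJ agonist activity; controls: DMSO-only wells as negative, 10 nM Apelin-13 as positive control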
Of the large screens only hits and unclear results are named; the others gave an inactive call.

COc1ccccc1C(=O)Nc1nc2cc3c(cc2s1)OCCO3	HTR2A ag 23
COc1ccc(C(c2nnnn2C2CCCC2)N2CCC(C)CC2)c(OC)c1 (centres undefined)	none
COc1ccccc1C1NC(=O)NC(C)=C1C(=O)OC1CCCCC1 (centres undefined)	HTR2A ag 15
C=Cc1ccc(Cn2c(C)c(C(=O)NCc3cccc([N+](=O)[O-])c3)sc2=O)cc1	none (no result: APJ antag, CCR6 antagonist, APJ ag)
O=C(Nc1nc(-c2cc(F)ccc2F)cs1)c1ccccn1	APJ antag 68.1, CCR6 antagonist 64.9, CXCR6 inh 40.8
O=C(CCN1N=C(c2ccccc2)CCC1=O)NC1CCCCC1	none (no result: APJ antag, CCR6 antagonist, APJ ag)
CC(Oc1ccc(C#N)cc1)C(=O)Nc1ccc(-n2cnnn2)cc1 (centres undefined)	none
COc1ccc(CN(C)C(=O)c2ccc(NS(=O)(=O)c3ccc4[nH]c(=O)[nH]c4c3)cc2)c(OC)c1OC	none
CCc1nnc(NC(=O)c2cccc(C(=O)Nc3nnc(CC)s3)n2)s1	CCR6 antagonist 73, CXCR6 inh 52 (no result: APJ antag, APJ ag)
Cn1cc([N+](=O)[O-])c(C(=O)N/N=C/c2ccncc2)n1	none
CNC(CC(=O)c1ccc([N+](=O)[O-])cc1)C(Cl)(Cl)Cl (centres undefined)	CXCR6 inh 90 (no result: APJ antag, CCR6 antagonist, APJ ag)
Fc1ccccc1N1CCN(CCCNc2ccc3nncn3n2)CC1	HTR2A ag 26
CCOC(=O)C1CCCN(C(=O)Cn2sc3nc(C)cc(C)c3c2=O)C1 (centres undefined)	CCR6 antagonist 67
COc1cccc(-c2csc(N3CCN(C(=O)Nc4ccc(F)cc4)CC3)n2)c1	none
Cc1ccc2ccc(C(Nc3cccc(C(F)(F)F)c3)c3cccnc3)c(O)c2n1 (centres undefined)	CCR6 antagonist 53, CXCR6 inh 40
COC(=O)[C@@H]1[C@@H](C#N)C2(c3ccccc3-c3ccccc32)N(c2ccc(Cl)cc2)N1C#N	CXCR6 inh 52
Cc1ccc(C)c(NC(=S)N2CCN(c3cccc(C(F)(F)F)c3)CC2)c1	none
CC1(C)OC(c2ccccc2)=C/C(=C/C=C2C(=O)c3ccccc3C2=O)O1	CCR6 antagonist 59, CXCR6 inh 46
O=C(NCc1ccccn1)C1CC(c2ccccc2Cl)=NO1 (centres undefined)	HTR2A ag 15
CCOC(=O)c1nnn(CC(=O)N2N=C(c3ccccc3)CC2c2ccccc2)c1C(=O)OCC (centres undefined)	none
CCCCNC(=O)C1(C)CCCCN1C(=O)c1cccc(OC(F)(F)F)c1 (centres undefined)	none (no result: APJ antag, CCR6 antagonist, APJ ag)
CN1C(=O)/C(=C/c2ccc(O)c([N+](=O)[O-])c2)NC1=S	APJ antag 45
COc1ccc(CCNC(=O)C(C)n2nc(C)n3c(cc4occc43)c2=O)cc1OC (centres undefined)	none
CCc1nc2c(OCc3ccc(OC(F)F)cc3)cccn2c1N(C)C(=O)c1cccs1	none (no result: APJ antag, CCR6 antagonist, APJ ag)
N#C/C(=C(/O)CCl)c1nc2ccccc2[nH]1	APJ antag 53
COc1ccc(/C=N\NC(=O)c2cc(O)c(O)c(O)c2)cc1COc1ccc(C(=O)OCC(C)C)cc1	CCR6 antagonist 55
COc1ccccc1CNC(=O)COC(=O)c1cc(-c2ccco2)nc2ccccc12	CCR6 antagonist 50
N#C/C(=C(/O)c1ccc(Br)s1)c1nc2ccccc2[nH]1	none
C=CCN(Cc1nc(-c2ccc(OC)c(OC)c2)oc1C)C1CCS(=O)(=O)C1 (centres undefined)	none
O=C(N/N=C/c1c(Cl)[nH]c2ccccc12)c1ccc2c(c1)OCCO2	none
Cc1[nH]c2ccccc2c1/C=N/NC(=O)c1cccc([N+](=O)[O-])c1	none
CCN(CC(=O)Nc1ccc(OC(F)F)cc1)C1CCCCC1	none
O=c1[nH]c(-c2ccccn2)nc2sc(-c3ccccc3)cc12	EBI2 antag 87 (no result: APJ antag, APJ ag)
Cc1cc(Cl)ccc1N=c1ssnc1Cl	EBI2 antag 38
Cc1[nH]c2ccccc2c1/C=N/Nc1ccc([N+](=O)[O-])cc1	EBI2 antag 41.8, CCR6 antagonist 64.7 (no result: APJ antag, APJ ag)
O=C(N/N=C/c1cc([N+](=O)[O-])ccc1O)c1cccc2cc[nH]c12	EBI2 antag 63.4
COc1cccc(-c2cc(C(=O)N3CCOCC3)no2)c1	none
COc1cc(/C=C2/CCCC(C(=O)C(F)(F)F)=C2O)ccc1O	none
Cc1ccc(C2=NOC(=O)/C2=C\C=C\c2ccccc2)cc1	CXCR6 inh 48.4 (no result: APJ antag, APJ ag)
C[C@@H](C(=O)Nc1ccc2ccccc2c1)[C@@H]1C[C@@]1(C)[C@@H](NC(=O)c1ccccc1)c1ccccc1	EBI2 antag 54
COc1ccc(N2CCN(C(C)C(=O)N3CCCC3)CC2)cc1 (centres undefined)	none
O=C(O)c1cc(N=Nc2c(O)[nH]c3ccc([N+](=O)[O-])cc23)ccc1Cl	CXCR6 inh 40
Cc1cc(=O)c2cc(NC(=O)c3ccccc3Cl)ccc2[nH]1	none
Cc1ccc(OCC(=O)NNC(=S)NC(=O)c2cccs2)c(C)c1	CCR6 antagonist 55
O=[N+]([O-])c1ccc(N/N=C/c2ccc(O)c(O)c2O)c(S(=O)(=O)N2CCOCC2)c1	CCR6 antagonist 51
CC(=O)Nc1ccc(Nc2c3c4c(cccc4n(C)c2=O)C(=O)c2ccccc2-3)cc1	CCR6 antagonist 52.0
COc1ccccc1OCCNC(=O)c1c(-c2ccccc2Cl)noc1C	none
COCCCN1C(=O)C(=O)/C(=C(/O)c2ccc(S(=O)(=O)N3CCOCC3)cc2)C1c1ccc(Cl)cc1 (centres undefined)	none
CCOc1cc(/C=N/N=C/c2ccc(O)c(OCC)c2)ccc1O	none
O=C(CSc1nnc(-c2ccccc2)c(-c2ccccc2)n1)Nc1ncc(Cl)cc1Cl	none
O=C(NC1CCN(C(=S)Nc2ccc(F)cc2)CC1)C1CCCCC1	none
N#CC(C#N)=C1C=CC=CN1/C(=C\c1ccccc1)C(=O)c1cccs1	CCR6 antagonist 87.2
O=C(COC(=O)c1cc(-c2ccc(F)cc2)nc2ccccc12)NCC1CCCO1 (centres undefined)	none
